Screening data as filed in PubChem BioAssay.
Sampled rows, rich in hits. Any-hit rate of the full collection: about 2.1%.
SR-BI uptake up = activators of SR-BI mediated DiI-HDL uptake, primary screen, ldlA[mSR-BI] CHO cells, DiI fluorescence | 320,000 compounds, 0.096% hits | AID 504775, 2011 | 3 h; 100 = double the neutral-control signal | activation, % at 12.5 µM;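 active = mean replicate activation of at least 60% and every replicate at or above 60%; inconclusive = mean or all-replicate condition met, but not both; inactive = mean below 60% and not all replicates reaching 60%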;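 also: 0% = median plate neutral-control signal and 100% = twice that signal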
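System: CHO ldlA[mSR-BI] cells / Medium: HEPES-buffered (25 mM, pH 7.4) F12 plus 0.5% BSA / Probe or stimulus: labelled HDL, 10 µg/mL / Doses: single compound concentration, delivered by pin transfer / Schedule: 3 h, 37 °C / Measured by: DiI fluorescence, bottom read / Measure: cell-associated DiI fluorescence as measure of HDL uptake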
CAL PDZ FP-1 = CAL PDZ peptide-binding inhibitors, primary screen, biochemical, fluorescence polarization, Cer-tagged CAL PDZ, HTS; inhibition, % at 20 µM; AID 504414, 2011; 330,000 compounds, 0.02% hits; purified CAL PDZ, TMR-peptide fluorescence polarization, 1 h; Golgi-associated PDZ and coiled-coil motif-containing protein (Homo sapiens), Q9HD26;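 active = highest replicate inhibition of at least 40%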;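 also: plate controls were DMSO neutral control wells for no effect and unlabeled competitor peptide control wells for full effect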
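Control set: unlabelled peptide and DMSO controls / Material: purified CerCALP PDZ construct / Timing: 1 h incubation at room temperature before polarization reading / Doses: 20 µM, one dose / Detection: fluorescence polarization (mP)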
ARNT TACC3 PPI = disruptors of ARNT/TACC3 protein interaction, primary screen, biochemical, AlphaScreen, single concentration. inhibition, % at 9.99 µM. AlphaScreen His-ARNT PAS-B/GST-TACC3 binding, luminescence; TACC3 fragment carries E629A point mutation. AID 623870, 2012. 390,000 compounds, 0.66% hits;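 active = mean inhibition of replicates at least 50% and at least half of replicates each reaching 50%; inconclusive = half or more replicates reach 50% but mean below 50%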;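 also: 0% = complete ARNT plus TACC3 wells and 100% = ARNT alone without TACC3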
SR-BI DiI inh = inhibitors of SR-BI mediated HDL lipid uptake, primary screen, ldlA[mSR-BI] cells, fluorescence, single point | 320,000 compounds, 0.96% hits | AID 488896, 2010 | Scavenger receptor class B member 1 (Mus musculus), Q61009 | ldlA[mSR-BI] CHO cells, DiI-HDL uptake fluorescence, 3 h | inhibition, % at 12.5 µM;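 active = mean replicate inhibition of at least 70% and a set share of replicates each scoring 70 or more; inconclusive = meets just one of the two criteria; inactive = fails both criteria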;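 also: 0% = median of neutral control wells and 100% = median of positive control wells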
Target sequence (Q61009 whole entry, looked up): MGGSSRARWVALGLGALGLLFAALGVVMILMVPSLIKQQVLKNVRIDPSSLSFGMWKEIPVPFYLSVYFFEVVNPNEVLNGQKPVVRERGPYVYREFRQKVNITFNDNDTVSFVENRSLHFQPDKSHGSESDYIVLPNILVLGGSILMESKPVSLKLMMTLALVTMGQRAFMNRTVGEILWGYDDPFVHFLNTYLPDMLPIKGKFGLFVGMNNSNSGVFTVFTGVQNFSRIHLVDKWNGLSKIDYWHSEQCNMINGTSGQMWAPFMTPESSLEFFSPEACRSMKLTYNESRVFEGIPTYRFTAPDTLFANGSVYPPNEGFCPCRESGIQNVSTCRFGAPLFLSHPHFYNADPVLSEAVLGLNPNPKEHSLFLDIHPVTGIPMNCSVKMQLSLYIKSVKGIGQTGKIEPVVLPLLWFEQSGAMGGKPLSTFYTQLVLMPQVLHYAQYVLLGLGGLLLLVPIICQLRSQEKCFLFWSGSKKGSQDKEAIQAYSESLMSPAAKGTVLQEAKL
miR122 inh = miR-122 Renilla sensor signal increase in Huh7, primary screen, miR-122 inhibitor project, cell-based, single point, plate reader. Huh7 miR-122 Renilla luciferase sensor, 48 h; neutral wells = 0, positive control = 100. activation (reporter increase), % at 12.5 µM. 340,000 compounds, 0.3% hits. AID 602342, 2012;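 active = mean replicate activation score at least 90 and every replicate individually at or above 90; inconclusive = only one of the two criteria met; inactive = neither criterion met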;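 also: higher luciferase means less miR-122 activity so hits act as miR-122 inhibitors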
CAL PDZ FP-2 = untagged CAL PDZ binding inhibitors, primary screen, biochemical, fluorescence polarization, HTS; purified CAL PDZ, TMR-peptide fluorescence polarization, 1 h; inhibition, % at 24.9 µM; 300,000 compounds, 0.92% hits; AID 602252, 2012;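 active = mean inhibition of at least 30% with at least half of replicates also reaching 30%; inconclusive = no clear call, values can overlap the other calls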;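 also: 0% = DMSO neutral control and 100% = excess unlabeled competitor peptide PRC23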
The depositor's hits bear a star; ? = inconclusive; nt = no result given; [ ] = remark or other dose.

SMILES | SR-BI uptake up | CAL PDZ FP-1 | ARNT TACC3 PPI | SR-BI DiI inh | miR122 inh | CAL PDZ FP-2
COC(=O)c1ccc(NC(=O)CN2C(=O)NC3(CCC(C)CC3)C2=O)cc1 (stereo not drawn) | 10.1 | -0.8 | 0.6 | -10.1 | -8.5 | 56.2*
Cc1ccccc1-c1cnc2c(c1)C(=O)N([C@H](C)CO)C[C@H](C)[C@H](CN(C)Cc1ccccc1F)O2 | nt | nt | 6.5 | nt | -9.8[16.7 µM] | nt
Nn1c(SCC(=O)Nc2ccc3c(c2)OCCO3)nnc(CCC(=O)O)c1=O | -0.5 | 1.1 | -3.7 | 0.5 | 1.7 | 83.3*
CCCNC(=O)C(CC)NC(=O)c1ccc(C#N)cc1 (stereo not drawn) | 61.7* | -0.5 | -0.1 | -61.7 | -5.3 | -1.2
Fc1cccc2sc(N3CCCCC3)nc12 | 16.9 | -0.5 | -2.1 | -16.9 | -6.4 | 36.8*
NC(=O)CSc1nnc(-c2ccccn2)n1N | 6.6 | -4.2 | 45.0* | -6.6 | nt | -2.7
CC(C)(C)S(=O)(=O)c1cnc2c(-c3ccsc3)cnn2c1N | -0.9 | 0.4 | -3.5 | 0.9 | nt | 47.7*
O=C(COC(=O)/C=C/c1cccc(Cl)c1)NCCc1ccc(Cl)cc1Cl | 83.3* | -1.0 | -3.1 | -83.3 | nt | nt
Cc1ccc(C)c2sc(NC(=O)c3ccc(N4CCCCC4)c([N+](=O)[O-])c3)nc12 | -71.2 | -1.5 | 5.0 | 71.2* | -0.1 | -4.9
c1ccc(-c2cncnc2)nc1 | 23.6 | 1.0 | -2.3 | -23.6 | -6.9 | -8.9
CC(C)c1ccc(S(=O)(=O)Nc2ccc(-n3cnnn3)cc2)cc1 | 12.9 | -1.1 | -1.3 | -12.9 | 103.2* | nt
CCCCNC(=O)CN1C(=O)c2cccc(N)c2C1=O | 3.2 | -0.8 | -21.6 | -3.2 | nt | 65.8*
COCCCNC(=S)N(CCCN(C)C)Cc1cc2cc3c(cc2[nH]c1=O)OCCO3 | 10.7 | 0.6 | 2.1 | -10.7 | -2.0 | -1.3
O=C(NCCN1CCNCC1)c1ccccc1O | nt | nt | nt | nt | -8.0 | nt
C[C@]12c3[nH]c4cc(-c5ccco5)ccc4c3CCN1C(=O)[C@@H](CC(=O)NCCN1CCOCC1)C[C@@H]2C(=O)N1CCCCC1 | -8.7 | -0.8 | 7.0 | 8.7 | 0.3 | 48.1*
Cn1cc(C(=O)C(=O)N2CCCc3ccccc32)c2ccccc21 | -32.8 | -4.2 | -3.5 | 32.8 | nt | 34.1*
CCn1nnc(NC(=O)c2ccc(-c3ccc(Cl)cc3)o2)n1 | 22.6 | -6.0 | 11.3 | -22.6 | -6.1 | 0.1
COC(=O)c1cc(NC(C)=O)ccc1N1CCOCC1 | -9.6 | -0.6 | 2.8 | 9.6 | nt | -1.4
C/C(Cl)=C\Cn1c(O)c(N=NC(N)=S)c2ccccc21 | -28.0 | 0.6 | -2.0 | 28.0 | nt | 75.6*
COC(=O)c1ccc(NC(=O)NCCCl)cc1 | 6.3 | -0.6 | 2.5 | -6.3 | -4.5 | -5.6
C=CCNC(=O)[C@H]1[C@@H]2C(=O)O[C@@H](c3ccccc3)[C@@H](c3ccccc3)N2[C@@H](c2ccc(OCCO)cc2)[C@]12C(=O)Nc1ccccc12 | nt | nt | -6.5 | nt | nt | nt
COCC#Cc1ccc2c(c1)O[C@@H](CN(C)Cc1ccc3c(c1)OCO3)[C@H](C)CN([C@@H](C)CO)S2(=O)=O | nt | nt | 25.0 | nt | -1.4[16.7 µM] | nt
CCOC(=O)Nc1cc2c(c(N)n1)N=C(c1ccccc1)CN2 | -63.9 | 0.0 | 8.7* | 63.9 | ? | -3.5
Cc1ccc(S(=O)(=O)N(C)C[C@H]2Oc3ncc(-c4ccccc4)cc3C(=O)N([C@@H](C)CO)C[C@H]2C)cc1 | nt | nt | 3.1 | nt | -6.6[16.7 µM] | nt
CSCCC(NC(=O)COc1cccc2ccccc12)C(=O)O (stereo not drawn) | 12.9 | -0.2 | -9.0 | -12.9 | 5.3 | 69.8*
SMILES | SR-BI uptake up | CAL PDZ FP-1 | ARNT TACC3 PPI | SR-BI DiI inh | miR122 inh | CAL PDZ FP-2
COc1ccccc1OCCSc1nc2ccccc2n1CC(N)=O | 20.9 | nt | -27.1 | -20.9 | nt | 58.8*
COc1ccc(-c2cc(OC)c3ccccc3n2)cc1 | -35.5 | -1.9 | -12.7 | 35.5 | 4.3 | -9.7
COC(CNS(=O)(=O)c1cc2c3c(c1)CCN3C(=O)CC2)OC | 2.1 | -0.5 | -0.4 | -2.1 | -12.0 | 48.1*
O=C(C[C@@H]1CC[C@@H]2[C@H](COC[C@H](O)CN2Cc2ccccc2F)O1)N[C@@H]1CCN(Cc2ccccc2)C1 | nt | nt | 7.1 | nt | -14.8[16.7 µM] | nt
O=C(CSCc1ccc(Cl)cc1)NN=C1CCCC1 | 1.7 | -0.4 | -1.6 | -1.7 | nt | 72.0*
COCC(C)n1c(SCC(=O)NC(=O)Cc2ccccc2)nc2ccccc2c1=O (stereo not drawn) | nt | -2.5 | -0.3 | 6.5 | 143.9* | -17.8
CC1CN(C(=O)c2cccc(S(=O)(=O)Nc3cc(Cl)ccc3Cl)c2)CC(C)O1 (stereo not drawn) | 25.0 | -1.1 | 3.3 | -25.0 | nt | 79.3*
O=C(C[C@@H]1C=C[C@H](NC(=O)c2ccccc2)[C@@H](CO)O1)NCCc1ccncc1 | nt | nt | -12.1 | nt | nt | nt
C[C@@H]1CN([C@@H](C)CO)C(=O)c2cc(NC(=O)CCC(F)(F)F)ccc2O[C@@H](C)CCCCO[C@@H]1CN(C)Cc1ccccc1 | nt | nt | nt | nt | 3.9[16.7 µM] | nt
COc1cnc(-c2ccccn2)nc1Oc1ccccc1 | 14.9 | -0.4 | 82.1* | -14.9 | 2.6 | -3.9
O=C(CC1CC1)Nc1ccc2c(c1)[C@@H]1C[C@H](CC(=O)N3CCOCC3)O[C@@H](CO)[C@@H]1O2 | nt | nt | -3.8 | nt | -0.4[16.7 µM] | nt
CCN1CCN(C(=O)c2cnn3c(C(F)F)cc(-c4ccc(C)cc4)nc23)CC1 | -28.1 | -1.8 | 0.4 | 28.1 | -27.8 | 0.4
COc1cccc(-c2nn(-c3ccccc3)cc2C(=O)OCC(=O)Nc2ncc(Cl)cc2Cl)c1 | 9.3 | -1.2 | -3.3 | -9.3 | -0.3 | -2.7
O=C(Nc1ccc(Cl)c(S(=O)(=O)N2CCOCC2)c1)c1cc(-c2ccccn2)nc2ccccc12 | -82.7 | -3.1 | 1.2 | 82.7* | -4.8 | nt
Cc1cc(S(=O)(=O)NCCN2CCOCC2)c(C)s1 | 8.4 | 0.7 | -4.1 | -8.4 | 34.4 | -1.1
Cc1oc2c(C)c3oc(=O)c(CCC(=O)O)c(C)c3cc2c1-c1ccccc1 | 1.4 | -12.1 | 26.1* | -1.4 | nt | -19.9
CCOC(=O)N1CCN(C(=O)c2ccc3c(c2)sc2nc(-c4ccc(OC)cc4)cn23)CC1 | -70.2 | -0.9 | 2.6 | ? | nt | 38.2*
